Data on four molecules can be found in ChEMBL document CHEMBL1240400, “Comparative in vitro activities of nemonoxacin (TG-873870), a novel nonfluorinated quinolone, and other quinolones against clinical isolates” (2010).

In brackets after ≈: the same amount, converted by molar mass.

Assay type in all cases: functional
In one assay the test system is Pseudomonas aeruginosa. Kind of assay: Antibacterial activity against Pseudomonas aeruginosa by broth dilution method. A general note: In broth dilution the organism is exposed to a series of concentrations in liquid medium.
A further assay concerns Proteus mirabilis. Description: Antibacterial activity against Proteus mirabilis by broth dilution method.
Another assay deals with Citrobacter freundii. Description: Antibacterial activity against Citrobacter freundii by broth dilution method. In short, it runs like this:
(§1)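 Broth microdilution per CLSI in panels spanning a dilution range of each agent. Cation-adjusted Mueller-Hinton broth, final inoculum 5 × 10^5 CFU/ml from a 0.5 McFarland suspension. Incubated overnight at 35°C in ambient air, with quality control strains in each run. MIC reported; values at or below the lowest concentration tested are given as that concentration.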

The subject of the next assay is Acinetobacter baumannii. Kind of assay: Antibacterial activity against Acinetobacter baumannii by broth dilution method. In short, it runs like this: as §1
The next assay has as its system Haemophilus influenzae. Description: Antibacterial activity against Haemophilus influenzae by broth dilution method. The procedure, abridged: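 Broth microdilution per CLSI using Haemophilus Test Medium broth, seeded from a 0.5 McFarland suspension. Incubated overnight at 35°C in ambient air, with quality control strains in each run. MIC read against a tested dilution range; values at the low limit are given as the lowest concentration.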

For another assay, the system named is Klebsiella pneumoniae. Description: Antibacterial activity against Klebsiella pneumoniae by broth dilution method. In short, it runs like this: as §1
The next assay has as its system Enterobacter cloacae. Kind of assay: Antibacterial activity against Enterobacter cloacae by broth dilution method.
Assay [1] concerns Escherichia coli. Kind of assay: Antibacterial activity against ciprofloxacin susceptible Escherichia coli by broth dilution method. The procedure, abridged: as §1
Assay [2] relates to Staphylococcus aureus. Kind of assay: Antibacterial activity against ciprofloxacin susceptible and methicillin resistant Staphylococcus aureus by broth dilution method. In short, it runs like this:
(§2)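 Clinical isolates tested by CLSI broth microdilution in panels holding serial twofold drug dilutions in cation-adjusted Mueller-Hinton broth. Final inoculum 5 × 10^5 CFU/ml was made from a 0.5 McFarland suspension. Plates were incubated overnight at 35°C in ambient air, and the MIC was read as the lowest concentration inhibiting growth. Quality control strains were included in each run.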

The test system of the next assay is Streptococcus agalactiae. Description: Antibacterial activity against Streptococcus agalactiae by broth dilution method. In short, it runs like this: (§3)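 Streptococci were tested by CLSI broth microdilution in Mueller-Hinton broth with 3% lysed horse blood, seeded from a 0.5 McFarland suspension. Incubated overnight at 35°C in ambient air, with quality control strains in each run. MIC taken over a per-agent dilution range.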

Assay [3] has as its system Staphylococcus aureus. Kind of assay: Antibacterial activity against methicillin susceptible Staphylococcus aureus by broth dilution method.
In assay [4] the test system is Streptococcus pneumoniae. Kind of assay: Antibacterial activity against Levofloxacin resistant Streptococcus pneumoniae by broth dilution method. In short, it runs like this:
(§4)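 Streptococcus pneumoniae clinical isolates tested by CLSI broth microdilution. A 0.5 McFarland suspension was diluted into Mueller-Hinton broth with 3% lysed horse blood, then tested against serial drug dilutions. Plates were incubated overnight at 35°C in ambient air, and the MIC was read as the lowest inhibitory concentration. Quality control strains were included in each run.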

Assay [5] relates to Staphylococcus epidermidis. Kind of assay: Antibacterial activity against methicillin resistant coagulase negative Staphylococcus epidermidis by broth dilution method.
The next assay deals with Staphylococcus. Description: Antibacterial activity against methicillin resistant coagulase negative Staphylococcus by broth dilution method.
Assay [6] relates to Staphylococcus aureus. Kind of assay: Antibacterial activity against ciprofloxacin and methicillin resistant Staphylococcus aureus by broth dilution method. The procedure, abridged:
as §2

Another assay deals with Streptococcus viridans. Description: Antibacterial activity against Streptococcus viridans by broth dilution method. In short, it runs like this: as §3
For assay [7], the system named is Streptococcus pneumoniae. Kind of assay: Antibacterial activity against Levofloxacin susceptible Streptococcus pneumoniae by broth dilution method. The procedure, abridged: as §4
Assay [8] deals with Escherichia coli. Description: Antibacterial activity against ciprofloxacin resistant Escherichia coli by broth dilution method. In short, it runs like this: as §2
In another assay the test system is Streptococcus pyogenes. Description: Antibacterial activity against Streptococcus pyogenes by broth dilution method. In short, it runs like this: as §3

Consider `CO/N=C(\C(=O)N[C@@H]1C(=O)N2C(C(=O)[O-])=C(C[N+]3(C)CCCC3)CS[C@H]12)c1csc(N)n1`, for which the MIC50 in the assay with Pseudomonas aeruginosa is > 8 µg/mL; in the assay with Proteus mirabilis it was ≤ 0.06 µg/mL; with Citrobacter freundii, ≤ 0.06 µg/mL; with Acinetobacter baumannii, > 8 µg/mL; with Haemophilus influenzae, 0.25 µg/mL (≈ 0.52 µM). Moreover, the MIC90 against Pseudomonas aeruginosa was > 8 µg/mL; against Proteus mirabilis, 8 µg/mL (≈ 16.6 µM); with Citrobacter freundii, > 8 µg/mL; with Acinetobacter baumannii it was > 8 µg/mL; with Haemophilus influenzae, 0.5 µg/mL (≈ 1.04 µM).
As to `CC(C)(O/N=C(\C(=O)N[C@@H]1C(=O)N2C(C(=O)[O-])=C(C[n+]3ccccc3)CS[C@H]12)c1csc(N)n1)C(=O)O` [CEFTAZIDIME], the MIC50 is 32 µg/mL (≈ 58.5 µM) with Pseudomonas aeruginosa; ≤ 1 µg/mL against Proteus mirabilis; ≤ 1 µg/mL in the assay with Citrobacter freundii; 64 µg/mL (≈ 117 µM) against Acinetobacter baumannii; 16 µg/mL (≈ 29.3 µM) in the assay with Klebsiella pneumoniae; ≤ 1 µg/mL in the assay with Haemophilus influenzae. In addition, the values for the MIC50 against Enterobacter cloacae and with Escherichia coli [1] were 128 µg/mL (≈ 234 µM) and 1 µg/mL (≈ 1.83 µM), respectively. The MIC90 in the assay on Pseudomonas aeruginosa is > 128 µg/mL; against Proteus mirabilis it was ≤ 1 µg/mL; in the assay with Citrobacter freundii, 64 µg/mL (≈ 117 µM); in the assay with Acinetobacter baumannii it was > 128 µg/mL; with Klebsiella pneumoniae, > 128 µg/mL; in the assay on Haemophilus influenzae it was ≤ 1 µg/mL. In addition, the MIC90 in the assay with Enterobacter cloacae is > 128 µg/mL; in the assay on Escherichia coli [1], 16 µg/mL (≈ 29.3 µM). Moreover, the MIC in the assay with Haemophilus influenzae is ≤ 1 µg/mL; against Escherichia coli [1], 1 µg/mL (≈ 1.83 µM).
`CO/N=C(\C(=O)N[C@@H]1C(=O)N2C(C(=O)O)=C(CSc3nc(=O)c(O)nn3C)CS[C@H]12)c1csc(N)n1` [CEFTRIAXONE]: the MIC50 against Staphylococcus aureus [2] is > 8 µg/mL; against Streptococcus agalactiae, ≤ 0.06 µg/mL; in the assay with Staphylococcus aureus [3], 4 µg/mL (≈ 7.21 µM); with Streptococcus pneumoniae [4], 1 µg/mL (≈ 1.8 µM); in [5], > 8 µg/mL; in the assay with Pseudomonas aeruginosa it was > 8 µg/mL. Also, the MIC50 in the assay on Proteus mirabilis was ≤ 0.03 µg/mL; in the assay with Citrobacter freundii it was 0.25 µg/mL (≈ 0.451 µM); against Staphylococcus, > 8 µg/mL; with Staphylococcus aureus [6], > 8 µg/mL; in the assay with Acinetobacter baumannii it was > 8 µg/mL; with Streptococcus viridans, 0.25 µg/mL (≈ 0.451 µM). Besides, the MIC50 in the assay with Streptococcus pneumoniae [7] was 1 µg/mL (≈ 1.8 µM); against Escherichia coli [8], > 8 µg/mL; against Klebsiella pneumoniae, > 8 µg/mL; with Streptococcus pyogenes, ≤ 0.06 µg/mL; in the assay with Haemophilus influenzae, ≤ 0.03 µg/mL; with Enterobacter cloacae it was > 8 µg/mL. This molecule also showed an MIC50 in the assay on Escherichia coli [1] of 0.06 µg/mL (≈ 0.108 µM). For the same molecule, the MIC90 was > 8 µg/mL in the assay on Staphylococcus aureus [2]; 0.12 µg/mL (≈ 0.216 µM) with Streptococcus agalactiae; 4 µg/mL (≈ 7.21 µM) in the assay with Staphylococcus aureus [3]; 2 µg/mL (≈ 3.61 µM) in the assay on Streptococcus pneumoniae [4]; > 8 µg/mL in assay [5]; > 8 µg/mL in the assay with Pseudomonas aeruginosa. The MIC90 in the assay on Proteus mirabilis was > 8 µg/mL; against Citrobacter freundii, > 8 µg/mL; in the assay on Staphylococcus, > 8 µg/mL; in the assay on Staphylococcus aureus [6], > 8 µg/mL; with Acinetobacter baumannii, > 8 µg/mL; in the assay with Streptococcus viridans, 0.5 µg/mL (≈ 0.902 µM). Also, the MIC90 is 2 µg/mL (≈ 3.61 µM) against Streptococcus pneumoniae [7]; 64 µg/mL (≈ 115 µM) with Escherichia coli [8]; > 8 µg/mL in the assay with Klebsiella pneumoniae; ≤ 0.06 µg/mL against Streptococcus pyogenes; ≤ 0.03 µg/mL in the assay on Haemophilus influenzae; > 8 µg/mL against Enterobacter cloacae. Moreover, the MIC90 in the assay with Escherichia coli [1] is > 8 µg/mL. The MIC was > 8 µg/mL in the assay with Pseudomonas aeruginosa and ≤ 0.06 µg/mL against Streptococcus pyogenes.
Take `C[C@@H](O)[C@H]1C(=O)N2C(C(=O)O)=C(SCCNC=N)C[C@H]12` [IMIPENEM ANHYDROUS]: the MIC50 against Proteus mirabilis was found to be 2 µg/mL (≈ 6.68 µM); in the assay on Citrobacter freundii, 1 µg/mL (≈ 3.34 µM); in the assay with Acinetobacter baumannii, 2 µg/mL (≈ 6.68 µM); with Klebsiella pneumoniae, 0.5 µg/mL (≈ 1.67 µM); with Haemophilus influenzae it was 1 µg/mL (≈ 3.34 µM); with Enterobacter cloacae, 1 µg/mL (≈ 3.34 µM). The MIC90 with Proteus mirabilis is 8 µg/mL (≈ 26.7 µM); against Citrobacter freundii, 2 µg/mL (≈ 6.68 µM); against Acinetobacter baumannii, > 32 µg/mL; with Klebsiella pneumoniae it was 4 µg/mL (≈ 13.4 µM); in the assay on Haemophilus influenzae, 4 µg/mL (≈ 13.4 µM); in the assay on Enterobacter cloacae, 4 µg/mL (≈ 13.4 µM).
